# Screening results (PubChem BioAssay)
# Only a sample is shown.
# Apaf-1 act: human Apaf-1 activation. O14727. Apaf-1 apoptosome caspase-3 activation, DEVD-Rh110 fluorescence; stronger effect = lower value. activity change, negative = activation, % at 20 µM. 330,000 compounds, 0.31% hits. AID 489031;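 active = activity change at or below -40% at 20 µM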
#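 Material: biochemical Apaf-1 apoptosome reconstitution; Medium: 20 mM HEPES buffer, pH 7.5, containing CHAPS and BSA; Reagent: dATP, cytochrome c, and (Z-DEVD)2-Rh110 caspase-3 substrate; Times: 30 min preincubation, 50 min reaction, room temperature; Signal: Rh110 fluorescence, excitation 480 nm, emission 540 nm; Measure: Caspase-3 activity via Apaf-1.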
# Rh110 interf act: interferes with Rh110 fluorescence, flagging false Apaf-1 activators. 980 tested, under 10 active. Rh110 fluorescence interference, quenched caspase reaction, Ex480/Em540. fluorescence interference (activity change), % at 20 µM, hits read low. shares compounds with Apaf-1 act;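 active = mean activity change at or below -40% when tested at 20 µM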
# Apaf-1 act conf: confirmation of human Apaf-1 activators; shares compounds with Apaf-1 act; reconstituted apoptosome caspase-3 activity, DEVD-Rh110 fluorescence; stronger effect = lower value; activity change, negative = activation, % at 20 µM; 980 compounds, 5% hits; AID 504617;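 active = mean activity change at or below -40%, meaning activation of 40% or more, at 20 µM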
# Numbers without * were called inactive; nt = no result shown.
SMILES,Apaf-1 act,Rh110 interf act,Apaf-1 act conf
COc1cc(/C=C/c2nc(N)nc(-c3ccccc3O)n2)cc(OC)c1OC,-517.1*,14.1,17.4
CCOc1ccc(/C=N/OCC(=O)Nc2cc(S(=O)(=O)N3CCOCC3)ccc2OC)cc1,-54.6*,-2.0,13.5
N=c1n(CC(=O)c2ccc(Br)s2)c2ccccc2n1Cc1ccccc1,42.4,nt,nt
C#CCOCCOCCOCCNc1nc(N2CCOCC2)nc(N2CCN(C(=O)CCCCCCCCCCNC(=O)[C@H]([C@@H](C)CC)n3cc(CCCCN=C(N)N)nn3)CC2)n1,59.5,nt,nt
CC(NCc1ccc(OCc2ccc(Cl)cc2)cc1)C(O)c1ccccc1 (centres undefined),41.2,nt,nt
CCN1CCN(Cc2ccc(NC(=O)c3cc(NC(=O)c4cncc(-c5cccs5)c4)cc(OC)c3)cc2C(F)(F)F)CC1,67.9,nt,nt
Oc1c(Br)cc(Br)cc1CNc1cccc2cccnc12,92.1,nt,nt
O=c1[nH]c2ccc(S(=O)(=O)Nc3ccc(-c4nnc5n4CCCCC5)cc3)cc2o1,-153.8*,6.2,16.4
O=C(CSc1nncc2ccccc12)N1CCOCC1,-543.2*,1.0,7.0
COC(=O)C1=C(C)N(Cc2ccccc2)C(=NCCc2cccnc2)N[C@H]1c1ccc(Br)cc1,51.3,nt,nt
COc1ccccc1C(C)NC(=O)C1CCN(S(=O)(=O)c2cccs2)CC1 (centres undefined),-53.4*,13.4,14.2
CCc1ccc2nc(N(CCCN(C)C)C(=O)c3ccc(S(=O)(=O)N(C)C4CCCCC4)cc3)sc2c1,53.6,nt,nt
CCN1CCN(S(=O)(=O)c2ccc(Cl)c(C(=O)Nc3ccccc3N3CCCC3)c2)CC1,-74.2*,10.8,12.7
CCOC(=O)c1ccc(NC(=O)c2nn(C)cc2Br)cc1,-148.1*,4.5,16.2
CN1CCc2cccc3c2C1Cc1ccc(O)c(O)c1-3 (centres undefined),49.6,nt,nt
CNS(=O)(=O)/C=C/c1ccccc1,-407.3*,-8.0,10.5
COCCN(C(=O)CSc1nc(N)cc(=O)[nH]1)c1c(N)n(Cc2ccccc2)c(=O)[nH]c1=O,45.3,nt,nt
O=C1/C(=N\S(=O)(=O)c2cccs2)C([n+]2ccc(CCCc3ccccc3)cc2)=C([O-])c2ccccc21,45.6,nt,nt
Cn1nc(-c2ccc(Cl)cc2)c2cc(C(=O)NCCCN3CCCC3)sc21,49.2,nt,nt
S=C(NCc1ccc2c(c1)OCO2)Nc1ccc2nsnc2c1,61.6,nt,nt
Nc1ccnc(C(F)(F)F)c1C(=O)c1ccccc1,-43.3*,6.8,-0.5
O=C(OCc1nnc(-c2ccccc2)o1)c1ccc([N+](=O)[O-])s1,47.2,nt,nt
CC(C)c1ccc(/C=N/Nc2cc(N3CCOCC3)nc(N3CCOCC3)n2)cc1,62.1,nt,nt
C#CCOCCOCCOCCNc1nc(N2CCN(C(=O)CCCCCCCCCCNC(=O)[C@@H](CCSC)n3cc(CCO)nn3)CC2)nc(N2CCN(C(=O)CCCCCCCCCCNC(=O)[C@H]([C@@H](C)CC)n3cc(CCCCCN)nn3)CC2)n1,50.9,nt,nt
O=C(c1ccccc1)c1coc2c1C(=O)c1ccccc1C2=O,63.6,nt,nt
SMILES,Apaf-1 act,Rh110 interf act,Apaf-1 act conf
NC1(C#Cc2ccc3c(=O)c4ccccc4sc3c2)CCCCC1,60.1,nt,nt
CN(C)CCCNc1cc(C(C)(C)C)nc2c(-c3ccc(Cl)cc3)cnn12,58.3,nt,nt
CCOC(=O)N1CCN(c2cc(NCCC(=O)O)c3c4c(onc24)-c2ccccc2C3=O)CC1,75.2,nt,nt
Cc1oc2c(c1C(=O)O)C(=O)c1ccccc1C2=O,79.5,nt,nt
COc1ccc(C(=O)CSc2nnc(-c3cccnc3)n2Cc2ccco2)cc1,-50.3*,-0.7,7.7
CCCN(C(=O)COC(=O)C12CCC(=O)N1c1ccccc1S2)c1c(N)n(Cc2ccccc2)c(=O)[nH]c1=O (centres undefined),-50.2*,3.7,14.2
COC(=O)Nc1nnc(COc2ccccc2)s1,-572.6*,6.3,11.1
Cc1cc(C)cc(NC2=C(N)C(=O)c3ccccc3C2=O)c1,73.7,nt,nt
CCCCCc1cc(=O)oc2c(C(CCN3CCCC(C)C3)c3ccc(N(C)C)cc3)c(OC)cc(OC)c12 (centres undefined),68.0,nt,nt
CC(=O)c1cccc(NC(=O)CSc2ccc(-c3ccco3)nn2)c1,45.2,nt,nt
CC1=CC2=NC(=O)/C(=C/c3coc4ccc(Cl)cc4c3=O)C(=N)N2O1,-521.7*,-13.8,11.1
Cc1ccc2oc(=O)cc(CN3CC(C)OC(C)C3)c2c1 (centres undefined),-66.1*,11.4,7.9
CS(=O)(=O)NN1C(=O)c2ccccc2NC1c1ccccc1O (centres undefined),-64.1*,-0.3,0.1
CN1CCN(CCCN2c3ccccc3Sc3ccc(Cl)cc32)CC1,53.9,nt,nt
C=C(C)C(=O)Nc1cccc(C2=NOC3(C2)C[C@@H](C(N)=O)N(C(=O)CC(c2ccccc2)c2ccccc2)C3)c1 (some centres undefined),-107.0*,14.0,-36.0
CC(C)[C@H](N)C(=O)OCCOCn1cnc2c(=O)[nH]c(N)nc21,-6.6,nt,nt
Cc1ccc(S(=O)(=O)Nc2ccccc2F)cc1C(=O)NCc1ccco1,-53.7*,11.4,10.5
CC1CCN(CCc2nc3cc(NC(=O)COc4ccccc4)ccc3n2C)CC1,52.4,nt,nt
CCn1c2ccccc2c2cc(NC(C)=O)ccc21,-225.6*,-0.7,-1.1
CCOC(=O)C1CCN(C2=C(NS(=O)(=O)c3ccc(Br)cc3)C(=O)c3ccccc3C2=O)CC1,68.0,nt,nt
CN(c1ccccc1)S(=O)(=O)c1cccc(C(=O)NCc2ccccc2CN2CCCC2)c1,52.0,nt,nt
CC(=O)c1ccc2c(c1)c(C#N)c1ccccc1[n+]2[O-],73.9,nt,nt
CCCCCc1ccc(OCCCC[n+]2ccccc2)c(CCCCC)c1,58.8,nt,nt
CCCC(C(=O)NC(C)(C)C)N(Cc1ccc(F)cc1)C(=O)c1snc(C(N)=O)c1N (centres undefined),-107.9*,14.2,14.5
Cc1ccc(-c2nn3c(C)nnc3c3ccccc23)cc1S(=O)(=O)NCc1ccccc1,47.7,nt,nt
SMILES,Apaf-1 act,Rh110 interf act,Apaf-1 act conf
COc1ccccc1C(=O)Nc1ccc(Oc2nnc(-c3ccc(C)cc3)c3ccccc23)cc1,40.1,nt,nt
Cc1ccc(N(CC2=NCCN2)c2cccc(O)c2)cc1,-2.2,nt,nt
CCC[C@@H](CN1CCC[C@H]1CN1C(N)=NC[C@H]1CC(C)C)N1C[C@@H](Cc2ccccc2)N(CCc2ccc(Cl)c(Cl)c2)C1=N,68.3,nt,nt
O=C1NCCCC2c3cc(O)c4ccccc4c3OC12N1CCCCC1 (centres undefined),93.0,nt,nt
NNc1nc2c(Cl)c(Cl)ccc2s1,-59.0*,0.0,10.2
CCOC(=O)C1CCN(S(=O)(=O)c2ccc3c4c2CC(=O)N4CC(C)S3)CC1 (centres undefined),44.4,nt,nt
O=c1[nH]c(Nc2ccccn2)cc2ccccc12,91.0,nt,nt
Clc1ccc(/C=N/Nc2ncnc3ccccc23)cc1Cl,42.8,nt,nt
COc1ccc(OC)c2c1cc(C(=O)N[C@H](C(=O)N1CCC[C@H]1C(=O)O)C(C)C)n2C,52.1,nt,nt
COc1ccccc1N1CCN(C(=O)c2ccc3c(Cl)c4c(nc3c2)CCCC4)CC1,41.2,nt,nt
